Assay results reported in ChEMBL document CHEMBL1144236, “Synthesis of 1-arylpiperazyl-2-phenylcyclopropanes designed as antidopaminergic agents: cyclopropane-based conformationally restricted analogs of haloperidol” (Bioorg Med Chem, 2008).

Legend:
[1] = Displacement of [3H]YM-09151-2 from human dopamine D4.2 receptor in membrane suspensions by liquid scintillation counter
[2] = Displacement of [3H]prazosin from adrenergic alpha1 receptor in ICR mouse brain homogenate; format: tissue-based
Summary of the method: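 Brain tissue was homogenized in 19 vol. of 50 mM Tris–HCl pH 7.5 and centrifuged at 40,000g for 15 min, then the pellet was washed once and resuspended in 24 vol. buffer. Homogenate (about 400 protein) was incubated with [3H]prazosin (0.05–1 nM) for 1 h at 20 °C. Binding was ended by rapid filtration, with filter-bound radioactivity counted by liquid scintillation.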

Homo sapiens = species: Homo sapiens; experiment: Selectivity ratio of Ki for human dopamine D2S receptor to Ki for human dopamine D4.2 receptor
D(2) dopamine receptor = D(2) dopamine receptor (Homo sapiens, UniProt P14416); experiment: Displacement of [3H]YM-09151-2 from human dopamine D2S receptor in membrane suspensions by liquid scintillation counter
D(2) dopamine receptor, sequence (P14416 whole entry): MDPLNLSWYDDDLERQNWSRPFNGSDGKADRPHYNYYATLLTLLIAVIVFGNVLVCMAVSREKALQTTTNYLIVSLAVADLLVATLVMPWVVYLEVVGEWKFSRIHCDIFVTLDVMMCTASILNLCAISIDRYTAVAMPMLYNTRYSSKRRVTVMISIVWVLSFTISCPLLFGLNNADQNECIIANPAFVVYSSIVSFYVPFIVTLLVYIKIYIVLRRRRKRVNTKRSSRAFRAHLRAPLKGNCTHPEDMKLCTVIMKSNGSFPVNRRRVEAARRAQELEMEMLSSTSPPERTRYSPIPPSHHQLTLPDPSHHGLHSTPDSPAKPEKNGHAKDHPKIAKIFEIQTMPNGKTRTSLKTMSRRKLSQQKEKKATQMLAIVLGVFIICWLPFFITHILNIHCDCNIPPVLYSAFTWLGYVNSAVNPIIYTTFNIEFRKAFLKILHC

O=C(CCCN1CCC(O)(c2ccc(Cl)cc2)CC1)c1ccc(F)cc1 [HALOPERIDOL]
Ki [1]: 9.32 nM

Cc1ccc(N2CCN(C[C@@H]3C[C@@H]3c3ccccc3)CC2)c(C)c1
Ki [1]: 2050 nM
Ki [2]: 537 nM

Cc1ccc(N2CCN([C@H](C)[C@H]3C[C@]3(C)c3ccccc3)CC2)c(C)c1
Ki [1]: 4660 nM
Ki [2]: 401 nM
Ratio Ki (Homo sapiens): > 2.1
Ki (D(2) dopamine receptor): > 10000 nM

Cc1ccc(N2CCN(C[C@H]3C[C@H]3c3ccccc3)CC2)c(C)c1
Ki [1]: 897 nM
Ki [2]: 521 nM

Cc1ccc(N2CCN(C[C@H]3C[C@@H]3c3ccccc3)CC2)c(C)c1
Ki [1]: 130 nM
Ki [2]: 432 nM

Cc1ccc(N2CCN([C@@H](C)[C@H]3C[C@]3(C)c3ccccc3)CC2)c(C)c1
Ki [1]: 4190 nM
Ki [2]: 250 nM
Ratio Ki (Homo sapiens): > 2.4
Ki (D(2) dopamine receptor): > 10000 nM

Cc1ccc(N2CCN(C[C@H]3C[C@]3(C)c3ccccc3)CC2)c(C)c1
Ki [1]: 236 nM
Ki [2]: 906 nM
Ratio Ki (Homo sapiens): > 42
Ki (D(2) dopamine receptor): > 10000 nM
